Measured values from ChEMBL document CHEMBL1158847, “Litebamine N-homologues: preparation and anti-acetylcholinesterase activity” (J Nat Prod, 1998).

Biological target: Acetylcholinesterase (Electrophorus electricus, UniProt O42275)
Assay: Inhibition of electric eel AChE by colorimetric method
Details: not given
In short: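 Ellman colorimetric assay. Enzyme 0.125 U preincubated 2 min at 37 °C with test samples and DTNB 0.3 mM in 0.1 M phosphate buffer, pH 8.0. Reaction started with 0.5 mM […]. Absorbance followed at 412 nm over time. IC50 taken from dose-response curves of at least four concentrations spanning 0-90% inhibition.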

Sequence of Acetylcholinesterase (O42275 whole entry): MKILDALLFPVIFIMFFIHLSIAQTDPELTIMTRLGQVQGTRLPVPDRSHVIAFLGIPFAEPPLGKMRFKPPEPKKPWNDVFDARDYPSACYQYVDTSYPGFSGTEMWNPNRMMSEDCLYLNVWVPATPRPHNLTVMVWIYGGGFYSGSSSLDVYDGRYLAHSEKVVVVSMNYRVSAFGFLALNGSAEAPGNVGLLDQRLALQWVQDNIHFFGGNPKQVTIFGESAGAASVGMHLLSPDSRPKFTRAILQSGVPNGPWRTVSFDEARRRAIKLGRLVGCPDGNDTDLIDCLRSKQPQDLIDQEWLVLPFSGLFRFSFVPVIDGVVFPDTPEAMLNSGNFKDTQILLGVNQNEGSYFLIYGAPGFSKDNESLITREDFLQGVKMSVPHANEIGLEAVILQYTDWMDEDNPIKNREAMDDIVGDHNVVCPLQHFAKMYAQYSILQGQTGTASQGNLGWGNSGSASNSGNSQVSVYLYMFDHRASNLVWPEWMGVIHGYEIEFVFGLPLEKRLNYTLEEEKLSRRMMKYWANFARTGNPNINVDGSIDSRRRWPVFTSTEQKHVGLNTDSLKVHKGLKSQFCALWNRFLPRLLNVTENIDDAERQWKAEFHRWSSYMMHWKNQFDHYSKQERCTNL

**Q.** With `COc1cc2c(ccc3c(CCNC(C)C)cc(O)c(OC)c32)cc1O` as the molecule, how does the IC50 read?
**A.** 72 µM

**Q.** For `CCN1CCc2c(c(O)c(OC)c3c2ccc2cc(O)c(OC)cc23)C1`, which IC50 is on record?
**A.** 14.5 µM

**Q.** With `CCC[N+]1(C)CCc2c(c(O)c(OC)c3c2ccc2cc(O)c(OC)cc23)C1` (stereo not given) as the molecule, how does the IC50 read?
**A.** 2.79 µM

**Q.** With `CCNCCc1cc(O)c(OC)c2c1ccc1cc(O)c(OC)cc12` as the molecule, how does the IC50 read?
**A.** 27.2 µM

**Q.** With `COc1cc2c(ccc3c4c(c(O)c(OC)c32)CN(CC(C)C)CC4)cc1O` as the molecule, how does the IC50 read?
**A.** 6.51 µM

**Q.** For `COc1cc2c(ccc3c(CCNCC(C)C)cc(O)c(OC)c32)cc1O`, which IC50 is on record?
**A.** 62 µM

**Q.** Which IC50 does the source give for `CCCN1CCc2c(c(O)c(OC)c3c2ccc2cc(O)c(OC)cc23)C1` here?
**A.** 7.21 µM

**Q.** For `CCCCNCCc1cc(O)c(OC)c2c1ccc1cc(O)c(OC)cc12`, which IC50 is on record?
**A.** 111 µM

**Q.** With `CCCNCCc1cc(O)c(OC)c2c1ccc1cc(O)c(OC)cc12` as the molecule, how does the IC50 read?
**A.** 107 µM

**Q.** For `C=CCN1CCc2c(c(O)c(OC)c3c2ccc2cc(O)c(OC)cc23)C1`, which IC50 is on record?
**A.** 15.8 µM

**Q.** For `COc1cc2c(ccc3c4c(c(O)c(OC)c32)CN(C(C)C)CC4)cc1O`, which IC50 is on record?
**A.** 6.8 µM

**Q.** Which IC50 does the source give for `COc1cc2c(ccc3c4c(c(O)c(OC)c32)CN(C)CC4)cc1O` [LITEBAMINE] here?
**A.** 22 µM

**Q.** With `COc1cc2c(ccc3c4c(c(O)c(OC)c32)CN(Cc2ccccc2)CC4)cc1O` as the molecule, how does the IC50 read?
**A.** 10.7 µM

**Q.** Which IC50 does the source give for `CCCCN1CCc2c(c(O)c(OC)c3c2ccc2cc(O)c(OC)cc23)C1` here?
**A.** 7.79 µM

Test system: not listed separately
Assay: Antiplatelet activity against rabbit platelets assessed as inhibition of arachidonic acid-induced thromboxane B2 formation at 15 uM
Format: functional
Details: Oryctolagus cuniculus, Platelet

**Q.** For `COc1cc2c(ccc3c4c(c(O)c(OC)c32)CN(C)CC4)cc1O` [LITEBAMINE], which inhibition at 15 µM is on record?
**A.** 77%
